From ChEMBL document CHEMBL3861952, “Donepezil-like multifunctional agents: Design, synthesis, molecular modeling and biological evaluation” (Eur J Med Chem, 2016)
Active and inactive are the calls of the source. No cut-off for these calls is given here.

Tests used:
Homo sapiens [1] = species: Homo sapiens; assay: Selectivity index, ratio of IC50 for human recombinant MAOB to IC50 for human recombinant MAOA
Outline: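 Separate 30 min pre-incubations at 37 °C of serial inhibitor dilutions with recombinant human MAO-A (360 mU/mL) or MAO-B (67.5 mU/mL). Then 1 mM p-tyramine with HRP/Amplex UltraRed added, pH 7.4, and fluorescence followed ≥1 h. Index taken as IC50(MAO-B)/IC50(MAO-A); ≥3 experiments in triplicate.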

Homo sapiens [2] = species: Homo sapiens; assay: Selectivity ratio of IC50 for human recombinant AChE to IC50 for human recombinant BuChE
[3] = Antioxidant activity of the compound assessed as AAPH radical scavenging activity measured as trolox equivalent at 0.1 to 1 uM preincubated for 15 mins with fluorescein followed by addition of AAPH measured every min for 1 hr by oxygen radical absorbance capacity assay; type: functional
Outline: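 ORAC: compound diluted in 75 mM PBS pH 7.4 (0.1–1 μM) and pre-incubated 15 min at 37 °C with 70 nM fluorescein. 12 mM AAPH then added and fluorescence (ex 485/em 520) read every minute for 1 h. Net area under the decay curve converted against a trolox standard curve; melatonin as reference.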

[4] = Antioxidant activity of the compound assessed as time required to induce AAPH-mediated linoleic acid peroxidation (reference value: 40 to 60 mins); type: functional
[5] = Antioxidant activity of the compound assessed as DPPH radical scavenging activity at 50 uM after 60 mins by spectrophotometric method; type: functional
Outline: (§1)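 DPPH scavenging: mixture shaken vigorously and left 60 min. Absorbance at 517 nm read and % activity calculated; trolox as comparator. Three replicates averaged.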

[6] = Antioxidant activity of the compound assessed as inhibition of Cu2+/ascorbic acid-induced H2O2 production at 0.1 to 1 uM after 10 mins by horse-radish peroxidase/amplex red-based fluorometric method; type: functional
Outline: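 H2O2 generated by 0.2 μM Cu(II) plus 10 μM ascorbic acid, incubated 10 min at room temperature with varying compound concentrations. HRP/Amplex Red mixture then added to quantify H2O2 formed.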

[7] = Antioxidant activity of the compound assessed as DPPH radical scavenging activity after 60 mins by spectrophotometric method; type: functional; outline: as §1

SMILES | Ratio IC50 (Homo sapiens [1]) | Ratio IC50 (Homo sapiens [2]) | also measured
C#CCN(Cc1ccc2cccc(O)c2n1)C(C#N)C1CCN(Cc2ccccc2)CC1 (stereo not given) | > 9.8 | 2140 | 
COc1ccc2[nH]cc(CCNC(C)=O)c2c1 |  |  | Activity [3]: 2.51 equiv
Cc1c(C)c2c(c(C)c1O)CCC(C)(C(=O)O)O2 (stereo not given) |  |  | TIME [4]: 1.67 to 2 h; Activity [5]: Active
C#CCN(CCCC1CCN(Cc2ccccc2)CC1)Cc1ccc2cccc(O)c2n1 | > 2.7 | 65 | 
C#CCN(Cc1ccc2cccc(O)c2n1)C(C#N)CCC1CCN(Cc2ccccc2)CC1 (stereo not given) | > 9.9 | 0.7 | inhibition [6]: Active; Activity [3]: 1.12 equiv; TIME [4]: 0.833 to 1 h; Activity [7]: Dose-dependent effect
C#CCN(Cc1ccc2cccc(O)c2n1)C(C#N)CC1CCN(Cc2ccccc2)CC1 (stereo not given) | > 8.2 | 1650 | 
C#CCN(Cc1ccc2cccc(O)c2n1)CC1CCN(Cc2ccccc2)CC1 | > 2.2 | 152 | 
C#CCN(CCC1CCN(Cc2ccccc2)CC1)Cc1ccc2cccc(O)c2n1 | > 2.8 | 52 | 
C#CCN(Cc1ccc(O)c2ncccc12)C(C#N)CCC1CCN(Cc2ccccc2)CC1 (stereo not given) | 1.8 |  | 
